In ChEMBL document CHEMBL5154634, “A Modular Synthetic Route Involving N-Aryl-2-nitrosoaniline Intermediates Leads to a New Series of 3-Substituted Halogenated Phenazine Antibacterial Agents” (J Med Chem, 2021):
In brackets after ≈: the same amount, converted by molar mass. Activity calls are given as the source filed them. The calls are words filed in the database; no cut-off is given here.

Columns and labels:
Staphylococcus aureus [1] = assay: Antibacterial activity against methicillin-resistant Staphylococcus aureus clinical isolate 1 assessed as bacterial growth inhibition; assay type: functional
Staphylococcus aureus [2] = assay: Induction of iron starvation in methicillin-resistant Staphylococcus aureus BAA-1707 biofilms assessed as upregulation of MW0695 gene expression at 1/10XMBEC incubated for 4 hrs by RT-qPCR analysis; assay type: functional
Outline: (§1)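 MRSA BAA-1707 grown in TSB with 0.5% glucose to OD600 ~0.8–1.0, then biofilms formed 20 h at 37 °C statically in gelatin-coated 24-well plates. Biofilms treated 4 h at 37 °C with compound (1 μM or 1/10 MBEC) or DMSO vehicle. RNA extracted; only RIN ≥7 samples used. One-step SYBR RT-qPCR; ΔCT normalised to ptaA. Three independent experiments.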

Staphylococcus aureus [3] = assay: Antibacterial activity against methicillin-resistant Staphylococcus aureus clinical isolate 2 assessed as bacterial growth inhibition; assay type: functional
Enterococcus faecalis [4] = assay: Bactericidal activity against […] Enterococcus faecalis OG1RF ATCC 47077 planktonic cells assessed as planktonic eradication incubated for 24 hrs followed by incubation for overnight in fresh medium by Calgary biofilm device assay; assay type: functional
Outline: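 Calgary biofilm device in BHI. Biofilms grown 24 h at 37 °C and challenged 24 h with twofold compound dilutions. Challenge medium subcultured 1:10 into fresh BHI overnight at 37 °C. MBC is the concentration with no turbidity. At least three independent experiments.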

Staphylococcus aureus [5] = assay: Induction of iron starvation in methicillin-resistant Staphylococcus aureus BAA-1707 biofilms assessed as upregulation of sbnC gene expression at 1/10XMBEC incubated for 4 hrs by RT-qPCR analysis; assay type: functional; outline: as §1
Staphylococcus aureus [6] = assay: Induction of iron starvation in methicillin-resistant Staphylococcus aureus BAA-1707 biofilms assessed as upregulation of MW0695 gene expression at 1 uM incubated for 4 hrs by RT-qPCR analysis; assay type: functional; outline: as §1
Staphylococcus aureus [7] = assay: Induction of iron starvation in methicillin-resistant Staphylococcus aureus BAA-1707 biofilms assessed as upregulation of isdB gene expression at 1 uM incubated for 4 hrs by RT-qPCR analysis; assay type: functional; outline: as §1
Enterococcus faecalis [8] = assay: Antibacterial activity against Enterococcus faecalis OG1RF ATCC 47077 assessed as bacterial growth inhibition incubated for 16 hrs by broth microdilution susceptibility test; assay type: functional
Staphylococcus aureus [9] = assay: Antibacterial activity against methicillin-resistant Staphylococcus aureus 129 assessed as bacterial growth inhibition; assay type: functional
Staphylococcus aureus [10] = assay: Antibiofilm activity against methicillin-resistant Staphylococcus aureus BAA-44 biofilms assessed as biofilm eradication incubated for 24 hrs followed by incubation for 24 hrs in fresh medium by Calgary biofilm device assay; assay type: functional
Outline: (§2)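 Calgary biofilm device. Mid-log culture diluted 1000-fold in TSB with 0.5% glucose; biofilms grown on pegs 24 h at 37 °C. Pegs washed and challenged with twofold compound dilutions for 24 h at 37 °C, then moved to fresh medium for 24 h. MBEC is the lowest concentration leaving wells non-turbid. At least three independent experiments.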

Enterococcus faecium [11] = assay: Antibiofilm activity against methicillin-resistant vancomycin-resistant Enterococcus faecium ATCC 700221 biofilms assessed as biofilm eradication incubated for 24 hrs followed by incubation for 24 hrs in fresh medium by Calgary biofilm device assay; assay type: functional; outline: as §2
Staphylococcus aureus [12] = assay: Antibacterial activity against methicillin-resistant Staphylococcus aureus 156 assessed as bacterial growth inhibition; assay type: functional
Enterococcus faecalis [13] = assay: Antibiofilm activity against Enterococcus faecalis OG1RF ATCC 47077 biofilms assessed as biofilm eradication incubated for 24 hrs followed by incubation for 24 hrs in fresh medium by Calgary biofilm device assay; assay type: functional
Outline: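 Calgary biofilm device. Biofilms grown 24 h at 37 °C in BHI from mid-log culture diluted 1000-fold. Pegs washed and then challenged 24 h with twofold serial dilutions. Pegs moved to fresh BHI for 24 h recovery. MBEC = lowest concentration leaving no turbidity; at least three independent experiments.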

[14] = tested on: Mycobacterium tuberculosis; assay: Antibacterial activity against Mycobacterium tuberculosis CDC1551 assessed as bacterial growth inhibition incubated for 5 days by luminescence based analysis; assay type: functional; details: CDC1551, 120 h, time 5 day
Outline: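 Bioluminescent Mtb-lux CDC1551 reporter grown in Middlebrook 7H9 with 0.05% Tween 80, 10% OADC and kanamycin to OD600 0.4–0.8, then diluted to OD600 0.02. Added to twofold drug dilutions (0.003–200 μM). Incubated 5 days at 37 °C, 5% CO2. Luminescence read against 1% DMSO and 10 μM rifampicin controls to give % growth inhibition. MIC taken from a modified Gompertz fit.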

Erythrocyte = assay: Hemolytic activity against human RBC at 200 uM measured after 1 hr; assay type: toxicity, cell-based
Outline: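 2% hRBCs exposed to compound at 200 μM final, added from DMSO stock, for 1 h at 37 °C. Supernatant OD read at 405 nm. Hemolysis normalized between DMSO (0%) and Triton X (100%); three independent experiments.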

Staphylococcus aureus [15] = assay: Antibacterial activity against methicillin-resistant Staphylococcus aureus 138 assessed as bacterial growth inhibition; assay type: functional
Staphylococcus aureus [16] = assay: Induction of iron starvation in methicillin-resistant Staphylococcus aureus BAA-1707 biofilms assessed as upregulation of sbnC gene expression at 1 uM incubated for 4 hrs by RT-qPCR analysis; assay type: functional; outline: as §1
Staphylococcus aureus [17] = assay: Induction of iron starvation in methicillin-resistant Staphylococcus aureus BAA-1707 biofilms assessed as upregulation of isdB gene expression at 1/10XMBEC incubated for 4 hrs by RT-qPCR analysis; assay type: functional; outline: as §1
Staphylococcus aureus [18] = assay: Antibacterial activity against methicillin-resistant Staphylococcus aureus 147 assessed as bacterial growth inhibition; assay type: functional
[19] = tested on: Staphylococcus epidermidis; assay: Bactericidal activity against methicillin-resistant Staphylococcus epidermidis ATCC 35984 planktonic cells assessed as planktonic eradication incubated for 24 hrs followed by incubation for overnight in fresh medium by Calgary biofilm device assay; assay type: functional
Outline: (§3)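 Calgary biofilm device. Biofilms grown 24 h at 37 °C in TSB with 0.5% glucose, then challenged 24 h with twofold compound dilutions. 20 μL of challenge medium transferred into fresh TSB with 0.5% glucose and incubated overnight at 37 °C. MBC is the concentration with no visible turbidity. At least three independent experiments.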

Enterococcus faecium [20] = assay: Bactericidal activity against methicillin-resistant vancomycin-resistant Enterococcus faecium ATCC 700221 planktonic cells assessed as planktonic eradication incubated for 24 hrs followed by incubation for overnight in fresh medium by Calgary biofilm device assay; assay type: functional; outline: as §3
Staphylococcus aureus [21] = assay: Induction of iron starvation in methicillin-resistant Staphylococcus aureus BAA-1707 biofilms assessed as upregulation of sfaA gene expression at 1 uM incubated for 4 hrs by RT-qPCR analysis; assay type: functional; outline: as §1
Staphylococcus aureus [22] = assay: Antibiofilm activity against methicillin-resistant Staphylococcus aureus BAA-1707 biofilms assessed as biofilm eradication incubated for 24 hrs followed by incubation for 24 hrs in fresh medium by Calgary biofilm device assay; assay type: functional; outline: as §2
HeLa = assay: Cytotoxicity against human HeLa cells assessed as reduction in cell viability incubated for 24 hrs by LDH release assay; assay type: toxicity, cell-based
Outline: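 HeLa cells in DMEM with 10% FBS, treated at 70–80% confluence with 25, 50 and 100 μM for 24 h. LDH in supernatant measured by 30 min reaction at room temperature, then stop solution and absorbance at 490 nm. Controls: 2% Triton X-100 (maximum), medium only, DMSO vehicle. Three independent experiments.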

[23] = tested on: Staphylococcus epidermidis; assay: Antibiofilm activity against methicillin-resistant Staphylococcus epidermidis ATCC 35984 biofilms assessed as biofilm eradication incubated for 24 hrs followed by incubation for 24 hrs in fresh medium by Calgary biofilm device assay; assay type: functional; outline: as §2
Staphylococcus aureus [24] = assay: Bactericidal activity against methicillin-resistant Staphylococcus aureus BAA-44 planktonic cells assessed as planktonic eradication incubated for 24 hrs followed by incubation for overnight in fresh medium by Calgary biofilm device assay; assay type: functional; outline: as §3
[25] = Dissociation constant, pKa of the compound at 125 uM by UV-vis spectrophotometric analysis; assay type: physicochemical; details: 125 µM
Outline: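 Compound at 125 μM final in phosphate buffers (KH₂PO₄/Na₂HPO₄) in 1:1 water/methanol, pH 4.07–9.66; ammonium hydroxide added for pH above 9.80. UV-vis scans 200–800 nm to find λmax of phenol and phenolate forms. Absorbance at each λmax plotted against pH.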

Staphylococcus aureus [26] = assay: Induction of iron starvation in methicillin-resistant Staphylococcus aureus BAA-1707 biofilms assessed as upregulation of sfaA gene expression at 1/10XMBEC incubated for 4 hrs by RT-qPCR analysis; assay type: functional; outline: as §1
[27] = tested on: Staphylococcus epidermidis; assay: Antibacterial activity against methicillin-resistant Staphylococcus epidermidis ATCC 35984 assessed as bacterial growth inhibition incubated for 16 hrs by broth microdilution susceptibility test; assay type: functional
Outline: (§4)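 CLSI broth microdilution with 11 twofold dilutions (0.05–50 μM). About 10^5 cells per well from a log-phase culture. DMSO vehicle up to 0.5% v/v. At least three independent experiments.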

HepG2 = assay: Cytotoxicity against human HepG2 cells assessed as reduction in cell viability […] by Alamar blue assay; assay type: toxicity, cell-based
J774 = assay: Cytotoxicity against mouse J774 cells assessed as reduction in cell viability […] by Alamar blue assay; assay type: toxicity, cell-based
Staphylococcus aureus [28] = assay: Antibacterial activity against methicillin-resistant Staphylococcus aureus BAA-44 assessed as bacterial growth inhibition incubated for 16 hrs by broth microdilution susceptibility test; assay type: functional
Outline: (§5)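 CLSI broth microdilution with 11 twofold dilutions (0.05–50 μM). Medium was LB for the staphylococci and BHI for VRE 700221. About 10^5 cells per well from a log-phase culture. […] DMSO vehicle up to 0.5% v/v. At least three independent experiments.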

Staphylococcus aureus [29] = assay: Antibacterial activity against methicillin-resistant Staphylococcus aureus BAA-1707 assessed as bacterial growth inhibition incubated for 16 hrs by broth microdilution susceptibility test; assay type: functional; outline: as §4
[30] = tested on: Staphylococcus epidermidis; assay: Antibacterial activity against Staphylococcus epidermidis ATCC 12228 assessed as bacterial growth inhibition by broth microdilution method; assay type: functional
Enterococcus faecium [31] = assay: Antibacterial activity against vancomycin-resistant Enterococcus faecium ATCC 700221 assessed as bacterial growth inhibition incubated for 16 hrs by broth microdilution susceptibility test; assay type: functional; outline: as §5

Compound: Oc1c(Br)cc(Br)c2nc3ccccc3nc12
- MIC (Staphylococcus aureus [1]): 1.25 µM (≈ 0.443 µg/mL)
- Activity (Staphylococcus aureus [2]): Active
- MIC (Staphylococcus aureus [3]): 1.25 µM (≈ 0.443 µg/mL)
- MBC (Enterococcus faecalis [4]): 25 µM (≈ 8.85 µg/mL)
- Activity (Staphylococcus aureus [5]): Active
- Activity (Staphylococcus aureus [6]): Active
- Activity (Staphylococcus aureus [7]): Active
- MIC (Enterococcus faecalis [8]): 12.5 µM (≈ 4.43 µg/mL)
- MIC (Staphylococcus aureus [9]): 1.25 µM (≈ 0.443 µg/mL)
- MBEC (Staphylococcus aureus [10]): 75 µM
- MBEC (Enterococcus faecium [11]): 12.5 µM
- MIC (Staphylococcus aureus [12]): 1.25 µM (≈ 0.443 µg/mL)
- MBEC (Enterococcus faecalis [13]): >200 µM
- MIC [14]: 13.7 µM (≈ 4.85 µg/mL)
- Activity (Erythrocyte): <= 1%
- MIC (Staphylococcus aureus [15]): 1.25 µM (≈ 0.443 µg/mL)
- Activity (Staphylococcus aureus [16]): Active
- Activity (Staphylococcus aureus [17]): Active
- MIC (Staphylococcus aureus [18]): 1.25 µM (≈ 0.443 µg/mL)
- MBC [19]: 25 µM (≈ 8.85 µg/mL)
- MBC (Enterococcus faecium [20]): 18.8 µM (≈ 6.66 µg/mL)
- Activity (Staphylococcus aureus [21]): Active
- MBEC (Staphylococcus aureus [22]): 100 µM
- IC50 (HeLa): > 100 µM
- MBEC [23]: 50 µM
- MBC (Staphylococcus aureus [24]): 37.5 µM (≈ 13.3 µg/mL)
- pKa [25]: 7.12
- Activity (Staphylococcus aureus [26]): Active
- MIC [27]: 2.35 µM (≈ 0.832 µg/mL)
- IC50 (HepG2): > 100 µM
- IC50 (J774): > 100 µM

Compound: Oc1c(Br)ccc2nc3ccccc3nc12
- MIC (Staphylococcus aureus [28]): 3.13 µM (≈ 0.861 µg/mL)
- MIC (Staphylococcus aureus [29]): 3.13 µM (≈ 0.861 µg/mL)
- MIC (Enterococcus faecalis [8]): 18.8 µM (≈ 5.17 µg/mL)
- MIC [30]: 6.25 µM (≈ 1.72 µg/mL)
- MIC [27]: 3.13 µM (≈ 0.861 µg/mL)
- MIC (Enterococcus faecium [31]): 6.25 µM (≈ 1.72 µg/mL)
